hERG rescue – hERG rescue from dofetilide block, primary screen, cell-based, CHO-hERG, FluxOR thallium flux, dofetilide IC70 | Voltage-gated inwardly rectifying potassium channel KCNH2 (Homo sapiens), Q12809 | dofetilide IC70 present | activation (rescue from dofetilide block), less the hit threshold, % at 10 µM | 310,000 tested, 0.51% active;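 active means activation above the mean of controls blocked by dofetilide plus 5 SD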;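 further: thallium influx through hERG after potassium depolarization seen as dye fluorescence rise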
KCNQ1 inh – inhibitors of human KCNQ1 channel, primary screen, cell-based, thallium flux, high-throughput | Potassium voltage-gated channel subfamily KQT member 1 (Homo sapiens), P51787 | CHO-K1 KCNQ1, FluxOR thallium flux fluorescence; hits give high values | B-score at 10 µM | AID 2642, 2010 | 310,000 tested, 1.3% active;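 active means compounds whose thallium flux B-score, printed positive for inhibition, exceeds three library SD while starting fluorescence stays within three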;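 further: channel opened by potassium depolarization with thallium stimulus after 20 min compound exposure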
KCNK9 block – KCNK9 potassium channel inhibitors, primary screen, HEK293 cells, thallium flux; B-score at 10 µM; AID 488922, 2010; Potassium channel subfamily K member 9 (Homo sapiens), Q9NPC2; FluxOR thallium flux fluorescence; hits give low values; 310,000 tested, 1.2% active;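 active means ratio B-score over 3 SD below the library mean, with starting fluorescence within 5 SD of its mean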;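 further: negative B-score means less thallium flux so channel inhibition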
KCNK3 inh – human KCNK3 channel inhibitors, primary screen, CHO cells, FluxOR thallium flux, B-score. Potassium channel subfamily K member 3 (Homo sapiens), O14649. FluxOR fluorescence; hits give low values. B-score at 10 µM. 340,000 tested, 0.84% active. AID 602410, 2012;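 active means B-score under library mean minus 4 SD, starting fluorescence ratio at most library mean plus 5 SD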;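 further: more negative B-score means stronger inhibition of thallium flux through KCNK3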
Kir21 block – inhibitors of mouse Kir2.1 inward-rectifier potassium channel. HEK293-Kir2.1, FluxOR thallium flux fluorescence; hits give low values. Inward rectifier potassium channel 2 (Mus musculus), P35561. B-score at 10 µM. 310,000 tested, 0.85% active;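 active means fluorescence ratio B-score at or below minus 3 SD of library scores, with starting-brightness B-score within 2 SD, cut at about -4.2 in these data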;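 further: channel flux triggered by added potassium and thallium sulfate stimulus; B-score of peak minus minimum fluorescence over baseline after thallium stimulus; more negative B-score means stronger Kir2.1 block with less thallium influx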
Target sequence (P35561 whole entry, looked up): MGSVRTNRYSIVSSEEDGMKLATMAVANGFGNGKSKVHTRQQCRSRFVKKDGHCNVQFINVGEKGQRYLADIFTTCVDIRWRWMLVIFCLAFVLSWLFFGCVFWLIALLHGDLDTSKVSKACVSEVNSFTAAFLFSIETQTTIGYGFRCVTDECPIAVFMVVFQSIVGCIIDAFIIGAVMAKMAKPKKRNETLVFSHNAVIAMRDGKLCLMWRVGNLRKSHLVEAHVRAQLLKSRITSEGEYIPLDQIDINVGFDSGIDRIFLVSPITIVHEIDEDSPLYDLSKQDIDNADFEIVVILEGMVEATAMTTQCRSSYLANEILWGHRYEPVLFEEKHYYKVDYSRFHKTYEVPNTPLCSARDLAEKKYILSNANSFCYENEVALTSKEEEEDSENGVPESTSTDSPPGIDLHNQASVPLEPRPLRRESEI
KCNQ1 act – potentiators or activators of KCNQ1 channel, primary screen, cell-based, thallium flux, high-throughput; AID 2648, 2010; 310,000 tested, 0.35% active; B-score at 10 µM; Potassium voltage-gated channel subfamily KQT member 1 (Homo sapiens), P51787; CHO-K1 KCNQ1, thallium flux FluxOR fluorescence; hits give high values;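 active means fluorescence ratio B-score, a plate-corrected score, at least three library SD, with initial intensity B-score within 5 SD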
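Schedule – 37 °C overnight plating, 90-min dark dye load, 20-min compound pretreatment · System – stable KCNQ1 CHO-K1 line · Probe or stimulus – thallium- and potassium-containing depolarizing buffer · Measured by – kinetic FluxOR fluorescence, 10 s baseline plus 110 s post-stimulus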
KCNK9 inh conf – KCNK9 potassium channel inhibitors, confirmation, HEK293 cells, thallium flux, duplicate; AID 492992, 2010; inhibition, % at 10 µM; shares compounds with KCNK9 block; 4,900 tested, 43% active; FluxOR thallium flux fluorescence;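 active means thallium signal inhibited by more than 5 SD of the compound-free buffer control wells, on both duplicate plates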;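 further: 0% = assay buffer control wells without compound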
Kir21 sel – mouse Kir2.1 channel inhibition, confirmation, selectivity assay for KCNK9 modulator project, cell-based, HEK293, thallium flux | Kir2.1 cells, FluxOR thallium flux fluorescence | 4,900 tested, 4% active | shares compounds with KCNK9 block | AID 492993, 2010 | inhibition, % at 10 µM;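 active means thallium signal drop more than 5 SD beyond the mean of the no-compound control wells, seen in both duplicate plates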;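 further: signal is fluorescence rise after thallium addition divided by baseline fluorescence; plate controls were assay buffer only for no effect and full block by chlorpromazine control for full effect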
KCNK9 uninduced – thallium flux in non-induced HEK293 cells, confirmation, counter-screen for KCNK9 inhibitor project, cell-based, second counter screen, non-induced KCNK9-HEK293; shares compounds with KCNK9 block; FluxOR thallium flux; 4,900 tested, 40% active; inhibition, % at 10 µM; AID 492997, 2010;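 active means thallium signal drop beyond 5 SD of the untreated control mean, on both duplicate plates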;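 further: plate controls were buffer only IC0 wells for no effect and SID17386958 at its maximal inhibitory level for full effect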
* = called active by the depositor; i = inactive; nt = not tested or not shown; ! = not confirmed by another sample. Only some compounds are listed: those with a hit (about 3.8% of all), similar ones and a draw of the others.

SMILES	hERG rescue	KCNQ1 inh	KCNK9 block	KCNK3 inh	Kir21 block	KCNQ1 act	KCNK9 inh conf	Kir21 sel	KCNK9 uninduced
Cc1cc(Br)ccc1NC(=O)CN(C)C(=O)C1CCN(C(=O)c2ccc(Cl)cc2)CC1	nt	nt	nt	i	nt	nt	nt	nt	nt
COc1cc(OC)c(-c2sc(Nc3ccccc3)n[n+]2-c2ccc(F)cc2)cc1OC	-2	i	i	i	1.1	i	nt	nt	nt
COC(=O)c1ccccc1NC(=O)C1CCN(C(=O)c2ccc(OC)cc2)CC1	-7	i	i	i	0.69	i	i	i	i
COc1cc(/C=N/NC(=O)c2ccc([N+](=O)[O-])cc2Cl)cc(Br)c1O	-6	i	i	i	0.93	i	nt	nt	nt
O=C(/C(=C/c1ccc(Cl)cc1)c1nc2ccccc2[nH]1)c1cccs1	-17	6*	-11*	i	-1.2	i	48%*	i	41%*
Cc1ccc(C(=O)COC(=O)CNC(=O)Cc2ccccc2)cc1[N+](=O)[O-]	-2	i	i	i	-0.07	i	nt	nt	nt
N#C/C(=N\Nc1cccc(F)c1)C(=N)N1CCCCCC1	-11	i	i	i	-0.22	i	nt	nt	nt
Cc1cc(S(=O)(=O)N2CCCC(C(=O)Nc3ccc(C(=O)O)cc3)C2)ccc1Cl (centres undefined)	1	i	i	i	-1.4	i	nt	nt	nt
Cc1ccccc1Cc1c(C)nc2c(C(=O)NCc3ccc4c(c3)OCO4)cnn2c1C	-5	i	i	i	0.37	i	nt	nt	nt
Cc1ccc(CN2CCSc3ccc(C(=O)NC4CCCC4)cc32)cc1	-8	i	-11*	i	1	i	52%*	i	31%*
O=C(Nc1ccc(C(F)(F)F)cc1)c1ccccc1Br	-5	i	i	i	-1.6	i	nt	nt	nt
CN(C)c1ccc(C(=O)c2ccc(N(C)C)c3ccccc23)cc1	-4	i	i	i	-0.01	i	i	i	i
COc1ccccc1/C=C/CN1CCN(c2ccccc2)CC1	-6	i	i	i	0.64	i	i	i	i
COc1ccc(NC(=O)CN2C(=O)COc3ccc(S(=O)(=O)N4CCOCC4)cc32)cc1Cl	-2	i	i	i	-1.4	i	nt	nt	nt
CCOc1ccc(/C=C2\SC(=S)N(CCC(=O)Nc3cccc(C(=O)O)c3)C2=O)cc1	-10	i	i	i	0.83	i	i	i	i
O=C(CSc1ccc(-c2ccc(Cl)cc2)nn1)N1CCCc2ccccc21	-15	i	i	i	1.3	i	i	i	i
COc1ccc(OC)c(C(=O)NC(CC(N)=O)c2ccc(N3CCN(c4ccccc4)CC3)c([N+](=O)[O-])c2)c1 (centres undefined)	-4	i	i	i	-0.95	i	nt	nt	nt
Cc1cccc(OCCOC(=O)C2CCN(S(=O)(=O)c3ccc(C)c(C)c3)CC2)c1	-17	i	i	i	-0.48	i	i	i	i
CCOC(=O)N/N=C/c1cc(C)n(-c2cccc3ccccc23)c1C	-5	i	-8.3*	i	-1.3	i	48%*	i	36%*
CCN(CC)c1ccc(C(=O)NNC(=O)C2CSC3(C)CCC(=O)N23)cc1 (centres undefined)	nt	nt	nt	i	nt	nt	nt	nt	nt
COc1cccc(C(CNC(=O)C(c2ccccc2)c2ccccc2)N(C)C)c1 (centres undefined)	-7	i	i	i	-2.2	i	nt	nt	nt
CC(C)c1ccc(S(=O)(=O)/N=C2\C=C(NS(=O)(=O)c3ccccc3)C(=O)c3ccccc32)cc1	-27	18*	-9.4*	i	-3	i	32%*	i	32%*
CC1CN(C(=O)N2c3ccccc3Sc3ccccc32)C(C)CC1=O (centres undefined)	5.3*	i	-8.1*	i	-0.22	i	30%*	i	29%*
COc1cccc(/C=N/NC(=O)C(=O)Nc2ccccc2OC(F)(F)C(F)F)c1O	-5	i	i	i	-0.01	i	nt	nt	nt
O=C(Nc1ccccc1)NC1CC2CCC(C1)N2Cc1nnnn1Cc1ccc2c(c1)OCO2 (centres undefined)	-13	i	i	i	0.13	i	nt	nt	nt
SMILES	hERG rescue	KCNQ1 inh	KCNK9 block	KCNK3 inh	Kir21 block	KCNQ1 act	KCNK9 inh conf	Kir21 sel	KCNK9 uninduced
CC(C)c1ccc(NC(=O)C(c2ccc3c(c2)OCO3)N2CCC3(CC2)OCCO3)cc1 (centres undefined)	-10	i	i	i	0.78	i	nt	nt	nt
COc1ccc(CCN=C(N)NS(=O)(=O)c2ccc(F)cc2)cc1OC	-10	i	i	i	0.13	i	nt	nt	nt
Cc1ncc([N+](=O)[O-])n1Cc1cccc(F)c1	-12	i	i	i	-1.7	i	nt	nt	nt
COC(=O)c1cc(=O)n(Cc2cccs2)c(=Nc2ccc(F)cc2)s1	-7	i	i	i	0.68	i	nt	nt	nt
Cc1ccc(Cl)cc1NC1=C/C(=N\S(=O)(=O)c2cccs2)c2ccccc2C1=O	-2	i	-8.3*	-10*!	0.68	i	26%*	i	i
O=C(COc1cc(O)c2c(=O)cc(-c3ccccc3)oc2c1)c1ccccc1	-7	i	-8.7*	i	-0.58	i	44%*	i	30%*
Cc1cc2c(cc1C)N(C(=O)CSC1=NCCS1)C(C)(C)c1ssc(=S)c1-2	-10	i	-8.6*	i	1.6	i	50%*	i	31%*
COc1ccc(/C=N/n2c(C3CCCCC3)n[nH]c2=S)c(OC)c1	-2	i	i	i	0.49	i	nt	nt	nt
O=S(=O)(c1ccc(OC(F)(F)F)cc1)N1CCCC(c2ccccc2)C1 (centres undefined)	-3	i	-11*	i	0.48	i	i	i	i
Cc1ccccc1OCc1n(CC(=O)OC2CC(C)CCC2C(C)C)c2ccccc2[n+]1C (centres undefined)	-30	8*!	-17*	-13*	-15*	i	70%*	78%*!	i
COc1ccccc1CC(NC(C)=O)C(=O)NC1CCN(C(=O)c2ccc(C)cc2)CC1 (centres undefined)	-7	i	i	i	0.27	i	nt	nt	nt

Bioassay records as filed in PubChem.
